According to ChEMBL document CHEMBL1150807, “Daucane sesquiterpenes from Ferula hermonis” (J Nat Prod, 2001):
Values after ≈ are worked out from the molar mass of the structure shown. Active and inactive are the calls of the source. The calls are words filed in the database; no cut-off is given here.

Experiments:
[1] = test system: Staphylococcus aureus; assay: Antimicrobial activity against Staphylococcus aureus ATCC 29213; type: functional, organism-based
Outline: (§1)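 Broth microdilution in duplicate. Samples are dissolved in DMSO, serially diluted in normal saline, and mixed with inoculum from subcultured organism diluted in its incubation broth. The top final concentration is 50 µg/mL for pure compounds and 500 µg/mL for crude extracts. Controls are tetracycline, growth and media blank. OD630 is read before and after incubation, and percent growth is plotted against concentration to give IC50/MIC. MBC is found by plating 5 µL from each duplicate on agar.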

[2] = test system: Staphylococcus aureus; assay: Antimicrobial activity against methicillin-resistant Staphylococcus aureus ATCC 43300; type: functional, organism-based; outline: as §1
[3] = test system: Candida albicans; assay: Antimicrobial activity against Candida albicans ATCC 90028; type: functional
Outline: (§2)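 Subcultured organism diluted in its incubation broth for the inoculum. Samples were dissolved in DMSO, serially diluted in normal saline and tested in duplicate, starting at a final 50 µg/mL for pure compounds and 500 µg/mL for extracts. Growth and media-only controls were included. OD630 was read before and after incubation, and IC50/MIC was taken from percent growth versus concentration. MFC/MBC came from 5 µL subcultured onto agar.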

[4] = test system: Cryptococcus neoformans; assay: Antimicrobial activity against Cryptococcus neoformans ATCC 90113; type: functional; outline: as §2
[5] = test system: Aspergillus fumigatus; assay: Antimicrobial activity against Aspergillus fumigatus ATCC 90906; type: functional
Outline: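 Growth was removed from a slant into 50 mL YPD broth for the inoculum. DMSO-dissolved samples were serially diluted in saline and run in duplicate, starting at a final 50 µg/mL for pure compounds and 500 µg/mL for extracts. Amphotericin B reference, growth and blank controls were included. Endpoints were read visually. MFC came from 5 µL of each duplicate transferred to agar.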

[6] = test system: Pseudomonas aeruginosa; assay: Antimicrobial activity against Pseudomonas aeruginosa ATCC 27853; type: functional; outline: as §2
[7] = test system: Mycobacterium intracellulare; assay: Antimicrobial activity against Mycobacterium intracellular ATCC 23068; type: functional
Outline: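 Inoculum was subcultured organism diluted in its incubation broth. Samples were dissolved in DMSO, serially diluted in saline and run in duplicate, with final concentrations starting at 50 µg/mL for pure compounds and 500 µg/mL for extracts. Tetracycline reference, growth and blank controls were included. Plates were inspected visually. MBC came from 5 µL of each well plated on agar.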

Row | SMILES | Activity [1] | Activity [2] | Activity [3] | Activity [4] | Activity [5] | Activity [6] | Activity [7] | IC50 [1] [µg/mL] | IC50 [2] [µg/mL] | MIC [3] [µg/mL] | MIC [4] [µg/mL] | MIC [5] [µg/mL] | MIC [6] [µg/mL] | MIC [7] [µg/mL]
1 | CC1=CC[C@@]2(C)CC[C@@](O)(C(C)C)[C@@H]2[C@@H](O)C1 | inactive | inactive | inactive | inactive | inactive | inactive | inactive |  |  |  |  |  |  | 
2 | COc1cc(C(=O)OCC2=CC[C@@]3(C)CCC(C(C)C)=C3CC2)ccc1O | inactive | inactive | inactive | inactive | inactive | inactive | inactive |  |  |  |  |  |  | 
3 | CC(C)[C@]1(O)CC[C@]2(C)C[C@@H]3O[C@]3(C)C[C@H](O)[C@H]21 | inactive | inactive | inactive | inactive | inactive | inactive | inactive |  |  |  |  |  |  | 
4 | CC1=CC[C@@]2(C)CC[C@@](O)(C(C)C)[C@@H]2[C@@H](OC(=O)c2ccccc2)C1 | inactive | inactive | inactive | inactive | inactive | inactive | inactive |  |  |  |  |  |  | 
5 | CC(C)C1=C2CCC(COC(=O)c3ccc(O)cc3)=CC[C@@]2(C)CC1 |  |  |  |  |  |  |  | 1.5 (≈ 4.41 µM) | 2 (≈ 5.87 µM) | 6.25 (≈ 18.4 µM) | 6.25 (≈ 18.4 µM) | 6.25 (≈ 18.4 µM) | 6.25 (≈ 18.4 µM) | 6.25 (≈ 18.4 µM)
